Assay [1] relates to Staphylococcus aureus. The assay is described as follows: Antibacterial activity against Staphylococcus aureus(smith) was determined. It is filed as functional.
The next assay has as its system Bacillus subtilis. The assay is described as follows: Antibacterial activity against Bacillus subtilis was determined. It is filed as functional.
In assay [2] the test system is Staphylococcus aureus. The assay is described as follows: Antibacterial activity against methicillin-resistant strain of Staphylococcus aureus(MRSA B42876) was determined. It is filed as functional. The gist of the method:
(§1)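 MIC by broth microdilution. Log-phase cultures in Luria broth, seeded at (3-7) × 10⁵ CFU/mL stocks. Compound from DMSO stock, 2-fold serial dilutions giving five concentrations from 20 to 1.25 µg/mL, final 1% DMSO, with untreated and DMSO controls. Duplicate assays, 37 °C for 16 to 24 h, growth read as OD 600 nm. MIC is the averaged lowest concentration preventing growth.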

Assay [3] relates to Staphylococcus aureus. The assay is described as follows: Antibacterial activity against Staphylococcus aureus was determined. Type of assay: functional.
A further assay deals with Enterococcus faecium. The experiment in a line: Antibacterial activity against Enterococcus faecium was determined. It is filed as functional, enterococcus fecium. The gist of the method: (§2)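 Broth microdilution MIC. Log-phase cultures grown in Luria broth; wells seeded from stocks at (3-7) × 10⁵ CFU/mL. DMSO stocks diluted 2-fold to five concentrations, 20 to 1.25 µg/mL, plus untreated control; 1% DMSO final in all wells. Duplicate assays, 37 °C for 16 to 24 h, growth read as OD600. MIC taken as lowest concentration preventing growth, averaged.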

For assay [4], the system named is Enterococcus faecalis. The assay is described as follows: Antibacterial activity against Enterococcus faecalis was determined. It is filed as functional. The gist of the method: as §1
Assay [5] has as its system Enterococcus faecalis. The experiment in a line: Antibacterial activity against vancomycin-resistant strain of Enterococcus faecalis(VRE) was determined. Type of assay: functional. The gist of the method: as §1
In assay [6] the target is DNA polymerase III PolC-type (Bacillus subtilis (strain 168), UniProt P13267). The assay is described as follows: Inhibitory activity against DNA polymerase IIIC from Bacillus subtilis was determined. The gist of the method: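 Homogeneous recombinant B. subtilis pol IIIC, 0.025-0.06 units, added to buffered Mg²⁺/DTT/glycerol mix with dATP, dCTP, dTTP, [³H]dTTP and activated calf thymus DNA, no dGTP ("truncated" assay). Compound serial dilutions in DMSO added before enzyme. 10 min at 30 °C, TCA-pyrophosphate stop, acid-precipitated DNA filtered and scintillation counted. Apparent Ki read directly; duplicates.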

In another assay the test system is Escherichia coli. The assay is described as follows: Antibacterial activity against Escherichia coli was determined. Type of assay: functional. The gist of the method: as §2

SMILES strings stand for the structures. Values after ≈ are worked out from the molar mass of the structure shown.

DNA polymerase III PolC-type, sequence (P13267 whole entry, the tested form may be a part): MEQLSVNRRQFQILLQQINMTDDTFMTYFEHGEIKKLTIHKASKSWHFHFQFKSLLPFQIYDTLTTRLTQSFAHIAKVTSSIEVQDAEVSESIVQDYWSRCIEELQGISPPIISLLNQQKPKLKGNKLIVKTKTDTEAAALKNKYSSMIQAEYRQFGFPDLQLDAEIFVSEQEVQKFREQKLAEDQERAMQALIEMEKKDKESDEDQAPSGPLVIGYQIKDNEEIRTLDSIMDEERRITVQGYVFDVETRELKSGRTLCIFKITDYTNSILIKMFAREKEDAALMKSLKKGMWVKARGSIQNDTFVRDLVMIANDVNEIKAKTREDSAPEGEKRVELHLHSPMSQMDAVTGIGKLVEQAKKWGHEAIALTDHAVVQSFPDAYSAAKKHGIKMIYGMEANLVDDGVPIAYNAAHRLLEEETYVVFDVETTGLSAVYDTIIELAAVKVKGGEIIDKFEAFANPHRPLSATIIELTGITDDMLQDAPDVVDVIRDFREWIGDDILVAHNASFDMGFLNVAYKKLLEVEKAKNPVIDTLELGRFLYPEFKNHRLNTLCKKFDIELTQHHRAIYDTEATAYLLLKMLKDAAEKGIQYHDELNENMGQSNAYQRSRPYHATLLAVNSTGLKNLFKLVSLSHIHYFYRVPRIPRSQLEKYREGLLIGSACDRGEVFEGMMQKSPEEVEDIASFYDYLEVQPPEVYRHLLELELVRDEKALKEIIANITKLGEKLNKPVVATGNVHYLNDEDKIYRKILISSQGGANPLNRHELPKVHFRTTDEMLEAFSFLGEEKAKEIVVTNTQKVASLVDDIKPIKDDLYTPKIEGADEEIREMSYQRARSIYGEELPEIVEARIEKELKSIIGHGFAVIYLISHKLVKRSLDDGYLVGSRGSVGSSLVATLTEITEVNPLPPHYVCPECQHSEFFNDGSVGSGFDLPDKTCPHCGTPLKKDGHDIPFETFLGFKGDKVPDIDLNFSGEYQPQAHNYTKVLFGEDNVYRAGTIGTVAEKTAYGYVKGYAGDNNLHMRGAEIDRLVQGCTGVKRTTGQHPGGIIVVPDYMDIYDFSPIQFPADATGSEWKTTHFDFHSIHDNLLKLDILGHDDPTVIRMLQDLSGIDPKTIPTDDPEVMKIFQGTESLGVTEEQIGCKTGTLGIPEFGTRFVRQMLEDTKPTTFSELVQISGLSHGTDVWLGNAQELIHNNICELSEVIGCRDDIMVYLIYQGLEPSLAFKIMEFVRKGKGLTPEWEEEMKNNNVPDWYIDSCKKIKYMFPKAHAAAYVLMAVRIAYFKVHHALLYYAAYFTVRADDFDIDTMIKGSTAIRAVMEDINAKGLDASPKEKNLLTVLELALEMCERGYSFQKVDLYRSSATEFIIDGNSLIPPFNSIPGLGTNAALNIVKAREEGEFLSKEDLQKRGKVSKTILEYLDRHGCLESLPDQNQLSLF

By MIC is commonly meant the least concentration at which growth counts as inhibited. One may read the Ki as a measure of affinity in units of concentration, obtained from inhibition or displacement. Regarding `COCCCCn1c(=O)cc(Nc2ccc(C)c(I)c2)[nH]c1=O`, the minimal inhibitory concentration (MIC) was found to be 5 µg/mL (≈ 11.6 µM) in the assay with Staphylococcus aureus [1]; 5 µg/mL (≈ 11.6 µM) against Bacillus subtilis; 5 µg/mL (≈ 11.6 µM) against Staphylococcus aureus [2]; 10 µg/mL (≈ 23.3 µM) against Staphylococcus aureus [3]; 10 µg/mL (≈ 23.3 µM) against Enterococcus faecium; 10 µg/mL (≈ 23.3 µM) with Enterococcus faecalis [4]. Further, the minimum inhibitory concentration (MIC) against Enterococcus faecalis [5] was 5 µg/mL (≈ 11.6 µM); against Escherichia coli, > 20 µg/mL. The compound also returned a Ki in [6] of 0.31 µM.
On to `C=C(C)c1cc(Nc2cc(=O)n(CCCCOC)c(=O)[nH]2)ccc1C`, for which the minimal inhibitory concentration (MIC) is 10 µg/mL (≈ 29.1 µM) against Staphylococcus aureus [1]; 2.5 µg/mL (≈ 7.28 µM) with Bacillus subtilis; > 20 µg/mL in the assay on Staphylococcus aureus [2]; 20 µg/mL (≈ 58.2 µM) in the assay on Staphylococcus aureus [3]; 20 µg/mL (≈ 58.2 µM) in the assay on Enterococcus faecium; 20 µg/mL (≈ 58.2 µM) with Enterococcus faecalis [4]. Also, the minimum inhibitory concentration (MIC) with Enterococcus faecalis [5] is 20 µg/mL (≈ 58.2 µM); in the assay with Escherichia coli, > 20 µg/mL. In [6], this compound registered an inhibition constant (Ki) of 0.565 µM.
`CCc1cc(Nc2cc(=O)n(CCCCN3CCN(Cc4ccccc4)CC3)c(=O)[nH]2)ccc1C`: the MIC against Staphylococcus aureus [1] worked out at 10 µg/mL (≈ 21 µM); in the assay on Bacillus subtilis, 20 µg/mL (≈ 42 µM); against Staphylococcus aureus [2] it was 10 µg/mL (≈ 21 µM); against Staphylococcus aureus [3] it was 20 µg/mL (≈ 42 µM); with Enterococcus faecium, 10 µg/mL (≈ 21 µM); against Enterococcus faecalis [4] it was 10 µg/mL (≈ 21 µM). For the same compound, the values for the MIC with Enterococcus faecalis [5] and against Escherichia coli were 5 µg/mL (≈ 10.5 µM) and > 20 µg/mL, respectively. Further, the Ki in assay [6] came to 0.022 µM.
`CCc1cc(Nc2cc(=O)n(CCCCN=[N+]=[N-])c(=O)[nH]2)ccc1C`: the MIC with Staphylococcus aureus [1] was 2.5 µg/mL (≈ 7.3 µM); with Bacillus subtilis, < 1.25 µg/mL; in the assay with Staphylococcus aureus [2], > 20 µg/mL; in the assay with Staphylococcus aureus [3], 2.5 µg/mL (≈ 7.3 µM); against Enterococcus faecium it was < 1.25 µg/mL; against Enterococcus faecalis [4], 5 µg/mL (≈ 14.6 µM). The minimal inhibitory concentration (MIC) in the assay on Enterococcus faecalis [5] was 2.5 µg/mL (≈ 7.3 µM); in the assay with Escherichia coli, > 20 µg/mL. Moreover, the Ki in [6] was 0.12 µM.
Regarding `Cc1ccc(Nc2cc(=O)n(CCCCO)c(=O)[nH]2)cc1I`, the minimum inhibitory concentration (MIC) against Staphylococcus aureus [1] was 5 µg/mL (≈ 12 µM); against Bacillus subtilis, 5 µg/mL (≈ 12 µM); against Staphylococcus aureus [2], 5 µg/mL (≈ 12 µM); against Staphylococcus aureus [3], 10 µg/mL (≈ 24.1 µM); in the assay on Enterococcus faecium, 5 µg/mL (≈ 12 µM); against Enterococcus faecalis [4], 5 µg/mL (≈ 12 µM). Also, the minimal inhibitory concentration (MIC) with Enterococcus faecalis [5] is 2.5 µg/mL (≈ 6.02 µM); in the assay on Escherichia coli it was > 20 µg/mL. Further, affinity in [6] was put at a Ki of 0.067 µM.
As to `COCCCCn1c(=O)cc(Nc2ccc(C)c(C)c2)[nH]c1=O`, the minimal inhibitory concentration (MIC) is 10 µg/mL (≈ 31.5 µM) against Staphylococcus aureus [1]; 2.5 µg/mL (≈ 7.88 µM) in the assay with Bacillus subtilis; 10 µg/mL (≈ 31.5 µM) in the assay on Staphylococcus aureus [2]; 20 µg/mL (≈ 63 µM) in the assay on Staphylococcus aureus [3]; 20 µg/mL (≈ 63 µM) with Enterococcus faecium; 10 µg/mL (≈ 31.5 µM) with Enterococcus faecalis [4]. Further, the minimum inhibitory concentration (MIC) is 10 µg/mL (≈ 31.5 µM) in the assay with Enterococcus faecalis [5] and > 20 µg/mL in the assay on Escherichia coli. Besides, in assay [6], the Ki is 0.55 µM.
With `CCc1cc(Nc2cc(=O)n(CCCCN3CCC(O)(c4ccccc4)CC3)c(=O)[nH]2)ccc1C`, the minimum inhibitory concentration (MIC) turned out to be 20 µg/mL (≈ 42 µM) against Staphylococcus aureus [1]; 20 µg/mL (≈ 42 µM) against Bacillus subtilis; 20 µg/mL (≈ 42 µM) against Staphylococcus aureus [2]; 20 µg/mL (≈ 42 µM) in the assay with Staphylococcus aureus [3]; 10 µg/mL (≈ 21 µM) against Enterococcus faecium; 20 µg/mL (≈ 42 µM) in the assay on Enterococcus faecalis [4]. Further, the MIC against Enterococcus faecalis [5] was 10 µg/mL (≈ 21 µM); in the assay on Escherichia coli it was > 20 µg/mL. The Ki in [6] was found to be 0.067 µM.
With `CCc1cc(Nc2cc(=O)n(CCCCN3CCCCC3)c(=O)[nH]2)ccc1C`, the MIC against Staphylococcus aureus [1] is 40 µg/mL (≈ 104 µM); in the assay on Bacillus subtilis it was 10 µg/mL (≈ 26 µM); with Staphylococcus aureus [2], 40 µg/mL (≈ 104 µM); against Staphylococcus aureus [3] it was 20 µg/mL (≈ 52 µM); against Enterococcus faecium, 20 µg/mL (≈ 52 µM); in the assay on Enterococcus faecalis [4] it was 20 µg/mL (≈ 52 µM). The MIC was 10 µg/mL (≈ 26 µM) in the assay with Enterococcus faecalis [5] and > 20 µg/mL with Escherichia coli. This compound came in with an inhibition constant (Ki) in assay [6] of 0.028 µM.

Source of the values: ChEMBL document CHEMBL1144871, “Synthesis of substituted 6-anilinouracils and their inhibition of DNA polymerase IIIC and Gram-positive bacterial growth” (J Med Chem, 2003).
